Assay outcomes from PubChem BioAssay.
Statin myotox sup – suppressors of simvastatin-induced myotoxicity in C2C12 myotubes; ATP luminescence, 48 h; scaled: DMSO 0, geranylgeraniol control 100; AID 602340; rescue of ATP level, % at 7.49 µM; hit rate 0.78% among 330,000;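 active means mean ATP rescue above about 67%, or every replicate alone reaching that limit, limit read from the data, passing the limit was not always enough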;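 further: myotubes were challenged with 10 µM simvastatin during compound exposure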
E-sel inducer – E-selectin induction on HUVECs | hit rate 0.37% among 260,000 | activation, % at 7.58 µM | HUVEC E-selectin immunofluorescence imaging; normalized: neutral wells 0, TNF-alpha wells 100 | AID 686992 | P16581;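 active means mean E-selectin-positive cell signal at least 10% of the positive control, reached in at least 60% of replicates, without over 20% cell loss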
Target sequence (P16581 whole entry, looked up): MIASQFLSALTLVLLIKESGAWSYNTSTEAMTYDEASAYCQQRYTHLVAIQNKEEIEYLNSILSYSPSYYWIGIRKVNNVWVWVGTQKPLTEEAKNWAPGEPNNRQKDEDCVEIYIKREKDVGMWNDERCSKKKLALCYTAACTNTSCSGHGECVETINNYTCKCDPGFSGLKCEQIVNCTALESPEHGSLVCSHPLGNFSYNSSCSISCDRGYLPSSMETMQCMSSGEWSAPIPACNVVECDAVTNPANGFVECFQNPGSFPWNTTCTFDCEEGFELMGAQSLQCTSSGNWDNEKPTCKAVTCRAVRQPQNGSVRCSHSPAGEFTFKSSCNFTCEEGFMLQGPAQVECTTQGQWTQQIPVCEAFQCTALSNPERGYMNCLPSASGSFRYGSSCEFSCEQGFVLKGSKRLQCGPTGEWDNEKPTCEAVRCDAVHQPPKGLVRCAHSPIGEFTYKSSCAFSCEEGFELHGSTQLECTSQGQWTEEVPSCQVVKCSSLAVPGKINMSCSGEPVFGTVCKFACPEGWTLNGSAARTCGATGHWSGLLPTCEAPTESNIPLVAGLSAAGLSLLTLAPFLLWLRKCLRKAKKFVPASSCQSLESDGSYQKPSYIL
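Read-out basis: % PE-positive cells; Test system: HUVEC primary endothelial cells; Technique: immunofluorescence imaging; Dosing: single-point compound dose.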
DENV2 CPE – protects cells from dengue virus 2 cytopathic effect; AID 651640; CPE inhibition, % at 9.99 µM; hit rate 1.7% among 350,000; DENV2-infected cells, cytopathic effect rescue, plate reader; in the data active means CPE inhibition above about 20%, passing the limit was not always enough; tested in BHK-21 cells;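 further: 0% = median of neutral control wells and 100% = median of positive control wells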
Active calls of the source: *; ? = inconclusive; . = no result shown; ! = repeats disagree. Sampled rows, rich in hits. Any-hit rate of the full collection: about 2.2%.

SMILES	Statin myotox sup	E-sel inducer	DENV2 CPE
Cc1cc(N2CC(C(=O)O)CC2=O)ccc1Br (centres undefined)	76*	.	.
CNC(=O)c1cc(OCC(F)(F)F)ccc1OCC(F)(F)F	.	-2	5
COc1ccc(NC(=O)Nc2ccc3c(c2)C(=O)N([C@@H](C)CO)C[C@@H](C)[C@@H](CN(C)S(=O)(=O)c2cn(C)cn2)OCCCC[C@@H](C)O3)cc1	.	0	0
C/C=C/c1ccc2c(c1)O[C@@H](CN(C)C(=O)NCCC)[C@@H](C)CN([C@@H](C)CO)S2(=O)=O	18	0	2
Cc1ccc(S(=O)(=O)Nc2ccc3c(c2)CC(=O)N([C@@H](C)CO)C[C@H](C)[C@H](CN(C)Cc2ccc(Oc4ccccc4)cc2)O3)cc1	13	0	69*
COCC(=O)N1CC(=O)N2[C@@H](CO)[C@H](c3ccc(C#CC4CCCC4)cc3)[C@@H]2C1	.	0	5
COc1ccccc1C(=O)NCC(=O)OC(C)C(=O)NC(=O)NC1CCCCC1 (centres undefined)	87*	.	.
C[C@@H]1CN([C@H](C)CO)C(=O)c2cccc(NS(=O)(=O)c3ccc(F)cc3)c2O[C@@H]1CN(C)C(=O)Nc1ccc2c(c1)OCO2	15	1	24*
COc1ccc(S(=O)(=O)N(C)C[C@H]2OCc3cnnn3CCCC(=O)N([C@@H](C)CO)C[C@H]2C)cc1	5	0	64*!
Cc1noc(C)c1S(=O)(=O)N(C)C[C@H]1Oc2ccc(NC(=O)C3CCCCC3)cc2CC(=O)N([C@H](C)CO)C[C@@H]1C	-16	0	?
COc1cccc(C(O)c2nc(/C=C/c3ccccc3)cs2)c1 (centres undefined)	33	1	-2
COc1cc(NC(=O)Cc2ccccc2)c(C(=O)O)cc1OC	.	.	3
CCC(=O)Nc1ccc2c(c1)C(=O)N(C)C[C@H](OC)[C@@H](C)CN(Cc1cncnc1)[C@H](C)CO2	6	0	.
Cc1cccc(N(C(=O)CS(=O)CC(=O)Nc2ccc3c(c2)OCO3)C(C)C(=O)NC2CCCC2)c1C (centres undefined)	.	9	.
C[C@@H]1CCCCO[C@H](CN(C)C(=O)Cc2ccccc2)[C@@H](C)CN([C@H](C)CO)C(=O)c2cc(NC(=O)Nc3cccc4ccccc34)ccc2O1	.	0	14
C[C@@H]1CN([C@@H](C)CO)S(=O)(=O)c2ccc(-c3ccccc3)cc2O[C@H]1CN(C)Cc1ccccn1	-133	0	2
CN(C)CC(=O)Nc1ccc2c(c1)[C@@H]1C[C@@H](CC(=O)N3CCN(C)CC3)O[C@H](CO)[C@@H]1O2	4	0	-3
COc1ccc(S(=O)(=O)N(C)C)cc1NC(=O)[C@H](Cc1ccccc1)N1C(=O)c2ccccc2C1=O	4	.	.
COc1ccc(NC(=O)Nc2cccc3c2O[C@@H](CN(C)C(=O)Nc2ccc(OC)cc2)[C@H](C)CN([C@@H](C)CO)C3=O)cc1	18	0	0
CC(C)NC(=O)N1[C@@H](CO)[C@H](c2ccccc2)[C@@H]1CNC(=O)CN(C)C	5	0	-2
O=C(C[C@H]1CC[C@@H](NS(=O)(=O)c2ccc(F)cc2)[C@H](CO)O1)N1CCC(Cc2ccccc2)CC1	11	-1	-3
CCOC(=O)c1cnn(-c2ccccc2)c1-n1cccc1	107*	.	.
O=C(NC(=S)NCCN1CCOCC1)c1ccc(Cl)cc1Cl	89*	.	.
CC(C)(C)[C@H]1C=C(C(=O)N2CCN(Cc3ccc4c(c3)OCO4)CC2)O[C@@H](OCCCCO)C1	-3	0	-7
Cc1ccc(Nc2nc(NCCO)nc(N3CCCC3)n2)cc1	11	1	60*
SMILES	Statin myotox sup	E-sel inducer	DENV2 CPE
CC(C)NC(=O)Nc1ccc2c(c1)C(=O)N([C@@H](C)CO)C[C@@H](C)[C@H](CN(C)C(=O)Nc1ccc(C(F)(F)F)cc1)OCCCC[C@@H](C)O2	.	0	?
COc1ccc(C#Cc2ccc([C@@H]3[C@H](CO)N4CCCCN(S(=O)(=O)c5cn(C)cn5)C[C@@H]34)cc2)cc1	-32	-1	-10
CC(C)C#Cc1ccc([C@@H]2[C@@H](CO)N3C(=O)CN(C(=O)NC4CCCCC4)C[C@H]23)cc1	.	-1	-4
CNC(=O)C[C@H]1CC[C@H]2[C@@H](COc3ccc(NC(=O)NCc4ccccc4)cc3C(=O)N2C)O1	-18	0	0
C[C@H](CO)N1C[C@H](C)[C@@H](CN(C)C)Oc2cc(C#Cc3ccccc3F)ccc2S1(=O)=O	-8	104*	10
CCCCCCc1nc(-c2ccc(OC)nc2)c(C)c2c1[Si](C(C)C)(C(C)C)OC2	.	.	13
C[C@H]1CN([C@@H](C)CO)C(=O)c2cccc(NC(=O)Nc3ccc(C(F)(F)F)cc3)c2O[C@H]1CN(C)Cc1ccncc1	18	-4	-5
